Among the data in ChEMBL document CHEMBL1130330, “Synthesis of gonadotropin-releasing hormone III analogs. Structure-antitumor activity relationships” (1997) are Inhibition values, retold here.

Square brackets hold non-standard residues; d marks the D form. Peptide text beside a SMILES is read from it. pGlu = O=C1CC[C@@H](C(=O)O)N1

The species named for one assay is Homo sapiens. The assay is described as follows: (§1) The concentration to inhibit colony formation of MCF-7 human tumor cell lines. It is filed as functional, MCF7. The method in brief: (§2)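 Clonogenic assay on human tumor cell lines, with each peptide at 50 (unit as printed). Colony formation reflects cell survival. Results are given as % inhibition of colony formation relative to untreated controls, mean ± deviation.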

For another assay, the system named is Ishikawa. The assay is described as follows: The concentration to inhibit colony formation of Ishikawa human tumor cell lines. Format: functional. The method in brief:
as §2

In assay [1] the test system is MCF7. In words: The concentration to inhibit cell proliferation of MCF-7 human tumor cell lines. Format: functional. The method in brief: (§3)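 Cell proliferation assay with peptide treatment. Cells are released from Petri dishes by trypsinization and counted directly. Results are expressed as percentage of control values.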
Assay [2] relates to MCF7. The assay is described as follows: The concentration to inhibit cell proliferation of MCF-7 human tumor cell lines using the sulforhodamine B assay. Format: functional. The method in brief: (§4)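 Sulforhodamine B assay with each peptide at 50 (unit as printed). Dye bound to cells is quantified spectrophotometrically. Results are expressed as % inhibition relative to control, mean ± deviation.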
(In general: Sulforhodamine B stains cellular protein and so reports cell mass.)

The subject of assay [3] is MDA-MB-231. The assay is described as follows: The concentration to inhibit cell proliferation of MDA-MB-231 human tumor cell lines. Format: functional. The method in brief: as §3
Assay [4] has as its system MDA-MB-231. The assay is described as follows: The concentration to inhibit cell proliferation of MDA-MB-231 human tumor cell lines using the sulforhodamine B assay. Format: functional. The method in brief: as §4
Assay [5] relates to MDA-MB-231. In words: The concentration to inhibit colony formation of MDA-MB-231 human tumor cell lines. Format: functional. The method in brief:
as §2

Assay [6] deals with LNCaP. The assay is described as follows: The concentration to inhibit cell proliferation of LNCaP human tumor cell lines. Format: functional.
Assay [7] concerns LNCaP. In words: The concentration to inhibit cell proliferation of LNCaP human tumor cell lines using the sulforhodamine B assay. It is filed as functional. The method in brief:
as §4

Assay [8] concerns MCF7. Described as §1. Format: functional. The method in brief: as §2
The subject of assay [9] is PC-3. The assay is described as follows: The concentration to inhibit cell proliferation of PC3 human tumor cell lines. Format: functional. The method in brief: as §3
Assay [10] concerns PC-3. The assay is described as follows: The concentration to inhibit cell proliferation of PC3 human tumor cell lines using the sulforhodamine B assay. It is filed as functional. The method in brief: as §4
The test system of assay [11] is PC-3. The assay is described as follows: The concentration to inhibit colony formation of PC3 human tumor cell lines. Format: functional. The method in brief: as §2

The Inhibition is the change of the read-out against control, counted positive when it falls. Read a high Inhibition as a strong effect. Consider `NCCCC[C@H](NC(=O)[C@H](Cc1c[nH]c2ccccc12)NC(=O)[C@H](CC(=O)O)NC(=O)[C@H](Cc1c[nH]cn1)NC(=O)[C@H](CO)NC(=O)[C@H](Cc1c[nH]c2ccccc12)NC(=O)[C@H](Cc1c[nH]cn1)NC(=O)[C@@H]1CCC(=O)N1)C(=O)N1CCC[C@H]1C(=O)NCC(N)=O`, for which the Inhibition is on record as 18% in the assay filed under Homo sapiens; 18% with Ishikawa; 18% in the assay with MCF7 [1]; 20% in the assay with MCF7 [2]; 18% in the assay on MDA-MB-231 [3]; 19% with MDA-MB-231 [4]. The Inhibition came to 44% with MDA-MB-231 [5]; 32% in the assay on LNCaP [6]; 40% in the assay on LNCaP [7]; 45% in the assay with MCF7 [8]; 14% in the assay with PC-3 [9]; 12% in the assay on PC-3 [10]. The compound further yielded an Inhibition in the assay on PC-3 [11] of 21%.

`NCCCC[C@H](NC(=O)[C@H](Cc1ccccc1)NC(=O)[C@H](CC(=O)O)NC(=O)[C@H](Cc1c[nH]cn1)NC(=O)[C@H](CO)NC(=O)[C@H](Cc1c[nH]c2ccccc12)NC(=O)[C@H](Cc1c[nH]cn1)NC(=O)[C@@H]1CCC(=O)N1)C(=O)N1CCC[C@H]1C(=O)NCC(N)=O`: the Inhibition in the assay on MDA-MB-231 [5] is listed as 21%; with MCF7 [8] it was 26%.

For the compound `NCCCC[C@H](NC(=O)[C@H](Cc1c[nH]c2ccccc12)NC(=O)[C@H](CC(=O)O)NC(=O)[C@H](Cc1c[nH]cn1)NC(=O)[C@H](CO)NC(=O)[C@H](Cc1c[nH]c2ccccc12)NC(=O)[C@H](Cc1c[nH]cn1)NC(=O)[C@@H]1CCC(=O)N1)C(=O)N1CC=C[C@H]1C(=O)NCC(N)=O`, the Inhibition is recorded as 21% in the assay with Ishikawa; 19% in the assay with MCF7 [2]; 18% in the assay on MDA-MB-231 [4]; 42% with MDA-MB-231 [5]; 42% in the assay on MCF7 [8]; 14% with PC-3 [10]. Further, the Inhibition with PC-3 [11] came out at 19%.

Consider `C[C@@H](NC(=O)[C@@H]1CCCN1C(=O)[C@H](CCCCN)NC(=O)[C@H](Cc1c[nH]c2ccccc12)NC(=O)[C@H](CC(=O)O)NC(=O)[C@H](Cc1c[nH]cn1)NC(=O)[C@H](CO)NC(=O)[C@H](Cc1c[nH]c2ccccc12)NC(=O)[C@H](Cc1c[nH]cn1)NC(=O)[C@@H]1CCC(=O)N1)C(N)=O`, for which the Inhibition was found to be 6% in the assay with Ishikawa; 8% with MCF7 [2]; 8% in the assay with MDA-MB-231 [4]; 15% in the assay on MDA-MB-231 [5]; 4% in the assay with MCF7 [8]; 2% in the assay with PC-3 [10]. The compound further had an Inhibition with PC-3 [11] of 3%.

Regarding `NCCCC[C@H](NC(=O)[C@H](Cc1cn(C=O)c2ccccc12)NC(=O)[C@H](CC(=O)O)NC(=O)[C@H](Cc1c[nH]cn1)NC(=O)[C@H](CO)NC(=O)[C@H](Cc1cn(C=O)c2ccccc12)NC(=O)[C@H](Cc1c[nH]cn1)NC(=O)[C@@H]1CCC(=O)N1)C(=O)N1CC=C[C@H]1C(=O)NCC(N)=O`, the Inhibition in the assay on Ishikawa came to 24%; in the assay on MDA-MB-231 [5], 32%; in the assay on MCF7 [8], 31%; in the assay with PC-3 [11] it was 20%.

On to `CC(C)C[C@H](NC(=O)CNC(=O)[C@H](Cc1ccc(O)cc1)NC(=O)[C@H](CO)NC(=O)[C@H](Cc1c[nH]c2ccccc12)NC(=O)[C@H](Cc1c[nH]cn1)NC(=O)[C@@H]1CCC(=O)N1)C(=O)N[C@@H](CCCN=C(N)N)C(=O)N1CCC[C@H]1C(=O)NCC(N)=O`, for which the Inhibition was 17% with Ishikawa, 29% in the assay with MDA-MB-231 [5], 27% in the assay on MCF7 [8] and 15% in the assay with PC-3 [11].

In the case of `NC(=O)CNC(=O)[C@@H]1CCCN1C(=O)[C@@H]1CCCCNC(=O)C[C@H](NC(=O)[C@H](Cc2c[nH]cn2)NC(=O)[C@H](CO)NC(=O)[C@H](Cc2c[nH]c3ccccc23)NC(=O)[C@H](Cc2c[nH]cn2)NC(=O)[C@@H]2CCC(=O)N2)C(=O)N[C@@H](Cc2c[nH]c3ccccc23)C(=O)N1`, the Inhibition is on record as 16% in the assay with Ishikawa; 20% in the assay on MCF7 [2]; 16% in the assay with MDA-MB-231 [4]; 27% with MDA-MB-231 [5]; 44% with MCF7 [8]; 11% in the assay with PC-3 [10]. Moreover, the Inhibition in the assay on PC-3 [11] is on record as 18%.

As to `NCCCC[C@H](NC(=O)[C@H](Cc1c[nH]c2ccccc12)NC(=O)[C@H](Cc1c[nH]cn1)NC(=O)[C@@H]1CCC(=O)N1)C(=O)N[C@@H](Cc1c[nH]cn1)C(=O)N[C@@H](CC(=O)O)C(=O)N[C@@H](Cc1c[nH]c2ccccc12)C(=O)N[C@@H](CCCCN)C(=O)N1CCC[C@H]1C(=O)NCC(N)=O`, the Inhibition in the assay with Ishikawa came to 21%; in the assay with MDA-MB-231 [5], 35%; with MCF7 [8] it was 40%; with PC-3 [11], 15%.

On to `CC(=O)NCCCC[C@H](NC(=O)[C@H](Cc1c[nH]c2ccccc12)NC(=O)[C@H](Cc1c[nH]cn1)NC(=O)[C@@H]1CCC(=O)N1)C(=O)N[C@@H](Cc1c[nH]cn1)C(=O)N[C@@H](CC(=O)O)C(=O)N[C@@H](Cc1c[nH]c2ccccc12)C(=O)N[C@@H](CCCCN)C(=O)N1CCC[C@H]1C(=O)NCC(N)=O`, for which the Inhibition with Ishikawa is reported as 14%; with MDA-MB-231 [5] it was 42%; in the assay with MCF7 [8], 52%; in the assay on PC-3 [11], 12%.

With `NCCCC[C@H](NC(=O)[C@H](Cc1c[nH]c2ccccc12)NC(=O)[C@H](CCC(=O)O)NC(=O)[C@H](Cc1c[nH]cn1)NC(=O)[C@H](CO)NC(=O)[C@H](Cc1c[nH]c2ccccc12)NC(=O)[C@H](Cc1c[nH]cn1)NC(=O)[C@@H]1CCC(=O)N1)C(=O)N1CCC[C@H]1C(=O)NCC(N)=O`, the Inhibition turned out to be 5% with Ishikawa; 17% in the assay on MCF7 [2]; 27% in the assay with MDA-MB-231 [4]; 25% with MDA-MB-231 [5]; 44% in the assay on MCF7 [8]; 12% in the assay on PC-3 [10]. In addition, in the assay with PC-3 [11], the Inhibition turned out to be 20%.

For the compound `NCCCC[C@H](NC(=O)[C@H](CO)NC(=O)[C@H](Cc1c[nH]c2ccccc12)NC(=O)[C@H](Cc1c[nH]cn1)NC(=O)[C@@H]1CCC(=O)N1)C(=O)N[C@H]1CC(=O)NCCCC[C@@H](C(=O)N2CCC[C@H]2C(=O)NCC(N)=O)NC(=O)[C@H](Cc2c[nH]c3ccccc23)NC1=O`, the Inhibition in the assay with Ishikawa was found to be 13%; in the assay on MCF7 [2], 19%; in the assay on MDA-MB-231 [4] it was 21%; with MDA-MB-231 [5] it was 27%; in the assay with MCF7 [8] it was 44%; in the assay on PC-3 [10] it was 16%. The compound further gave an Inhibition in the assay on PC-3 [11] of 11%.

Take `NCCCC[C@H](NC(=O)[C@H](CO)NC(=O)[C@H](Cc1c[nH]c2ccccc12)NC(=O)[C@H](Cc1c[nH]cn1)NC(=O)[C@@H]1CCC(=O)N1)C(=O)N[C@@H](CC(=O)O)C(=O)N[C@@H](Cc1c[nH]c2ccccc12)C(=O)N[C@@H](CCCCN)C(=O)N1CCC[C@H]1C(=O)NCC(N)=O`: the Inhibition in the assay with Ishikawa is listed as 6%; in the assay on MCF7 [2], 4%; in the assay with MDA-MB-231 [4], 2%; with MDA-MB-231 [5], 4%; with MCF7 [8], 5%; with PC-3 [11], 0%.

Regarding `CCNC(=O)[C@@H]1CCCN1C(=O)[C@H](CCCCN)NC(=O)[C@H](Cc1c[nH]c2ccccc12)NC(=O)[C@H](CC(=O)O)NC(=O)[C@H](Cc1c[nH]cn1)NC(=O)[C@H](CO)NC(=O)[C@H](Cc1c[nH]c2ccccc12)NC(=O)[C@H](Cc1c[nH]cn1)NC(=O)[C@@H]1CCC(=O)N1` ([pGlu]HWSHDWKP-NHEt), the Inhibition in the assay with Ishikawa came to 13%; with MCF7 [2], 20%; in the assay with MDA-MB-231 [4], 32%; with MDA-MB-231 [5], 27%; with MCF7 [8], 28%; with PC-3 [10], 15%. Besides, the Inhibition in the assay with PC-3 [11] is listed as 22%.
